In article PMC8010999 (Journal of medicinal chemistry, 2020):

Tests used:
rhMMP-12 = rhMMP-12 (Homo sapiens, UniProt P39900); test: MMP affinity determination; format: biochemical
How it was run: (§1)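 Inhibition constants were derived from the kinetic effect of the test compound on MMP cleavage of the fluorogenic substrate Mca-Lys-Pro-Leu-Gly-Leu-Dpa-Ala-Arg-NH2. Conditions: 50 mM Tris/HCl pH 6.8, 10 mM CaCl2, 25 °C, with 0.2–0.5 nM enzyme. […] Fluorescence was monitored, and Ki was obtained by the Horovitz–Levitzki method.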

rhMMP-7 = molecular target: T1, rhMMP-7 (Homo sapiens, UniProt P09237); test: MMP affinity determination; format: biochemical; conditions: relative to CGA
T1 sequence (P09237 95-267): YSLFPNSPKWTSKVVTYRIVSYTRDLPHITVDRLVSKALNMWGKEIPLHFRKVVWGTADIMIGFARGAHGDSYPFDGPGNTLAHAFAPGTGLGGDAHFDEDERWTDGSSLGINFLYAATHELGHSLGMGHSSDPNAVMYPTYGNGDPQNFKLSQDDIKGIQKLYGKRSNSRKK
How it was run: as §1

MMP-12 = MMP-12 (Mus musculus, UniProt P34960); test: 99mTc-AGA-2 binding specificity; conditions: co-incubation with 500-fold molar excess, P < 0.001
MMP-12, sequence (P34960 110-473): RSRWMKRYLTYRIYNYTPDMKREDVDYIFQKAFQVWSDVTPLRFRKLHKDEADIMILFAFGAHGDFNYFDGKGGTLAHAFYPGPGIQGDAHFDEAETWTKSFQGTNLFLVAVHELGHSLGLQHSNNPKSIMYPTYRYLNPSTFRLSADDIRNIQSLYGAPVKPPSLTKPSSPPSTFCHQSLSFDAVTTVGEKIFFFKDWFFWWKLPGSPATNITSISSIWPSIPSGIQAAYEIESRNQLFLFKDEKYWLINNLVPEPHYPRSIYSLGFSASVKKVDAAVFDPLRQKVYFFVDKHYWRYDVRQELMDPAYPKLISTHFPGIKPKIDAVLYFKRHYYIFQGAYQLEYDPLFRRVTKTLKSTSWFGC
How it was run: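 Tissues came from Apoe−/− mice given angiotensin II (1,000 ng/kg/min) by subcutaneous minipump for 4 weeks. Tracer binding was compared in aneurysmal aorta and in normal-size infrarenal aorta, with or without MMP inhibitors.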

rhMMP-12, sequence (P39900 106-470): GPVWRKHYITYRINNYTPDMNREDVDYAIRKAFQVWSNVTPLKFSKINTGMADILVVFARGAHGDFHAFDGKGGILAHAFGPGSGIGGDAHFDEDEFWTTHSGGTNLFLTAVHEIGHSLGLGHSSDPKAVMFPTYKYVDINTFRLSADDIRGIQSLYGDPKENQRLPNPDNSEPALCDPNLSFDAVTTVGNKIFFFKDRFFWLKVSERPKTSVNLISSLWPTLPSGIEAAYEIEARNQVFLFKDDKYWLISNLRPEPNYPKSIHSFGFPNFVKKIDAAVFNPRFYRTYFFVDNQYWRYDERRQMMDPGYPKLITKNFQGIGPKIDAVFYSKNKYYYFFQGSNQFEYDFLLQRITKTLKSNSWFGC

Compound: CC(C)C[C@H](CC(=O)NO)C(=O)N[C@@H](Cc1ccccc1)C(=O)O [AGA]
- drop in potency for MMP-12 on ring opening from cyclic CGA to acyclic AGA (rhMMP-12; relative to CGA): 10 fold
- drop in potency for MMP-7 on ring opening from cyclic CGA to acyclic AGA (rhMMP-7): 10 fold
- effect on 99mTc-AGA-2 binding to AAA tissue (MMP-12): significantly reduced

Compound: CC(C)C[C@H]1C(=O)N[C@H](C(=O)N[C@@H](CCC(=O)O)C(=O)O)Cc2ccc(cc2)OCCC[C@@H]1C(=O)NO [CGA-1]
- selectivity for rhMMP-12 relative to rhMMP-7 (rhMMP-12; against rhMMP-7): at least 12 folds

Compound: CC(C)C[C@H]1C(=O)N[C@H](C(=O)O)Cc2ccc(cc2)OCCC[C@@H]1C(=O)NO [CGA]
- selectivity for rhMMP-12 relative to rhMMP-13 (rhMMP-12; against rhMMP-13): 28 folds

Compound: CNC(=O)[C@H](Cc1c[nH]c2ccccc12)NC(=O)[C@@H](CC(=O)NO)CC(C)C [GM6001, reference compound]
- effect on 99mTc-AGA-2 binding to AAA tissue (MMP-12): significantly reduced
